Reference: PubChem BioAssay AID1665 (Sanford-Burnham Center for Chemical Genomics, 2009)
Activity calls are given as the source filed them.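 Rule for the calls: active = nuclear translocation activity above 50% at 5 µM, with a well cell count of 50 or more; inconclusive = wells under 50 cells across six images, flagged as toxic; inactive = the rest.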

System: HeLa beta-catenin nuclear translocation, immunofluorescence imaging
Experiment: modulators of beta-catenin nuclear translocation, primary screen, imaging, HeLa cells, immunofluorescence, high-content (AID 1665)
Outline: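 Technique: fluorescence imaging of beta-catenin antibody stain plus DAPI / Material: human HeLa cell line / Incubation: compound treatment 24 h, 37°C, 5% CO2 / Read-out basis: % activation of per-cell nuclear versus cytoplasmic median beta-catenin signal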

SMILES | EC50, beta-catenin nuclear translocation induction (lower = more potent)
CN1C(=O)/C(=C/c2ccc(N3CCCCCC3)o2)C(=O)NC1=S | 2.9 µM
Cn1c(O)c(/C=C/C=Nc2ccccc2)c(=O)n(C)c1=S | > 20 µM (inactive)
CCOC(=O)N1CCN(C(=O)c2cc(-c3ccc(OCC)cc3)nc3ccccc23)CC1 | 2.06 µM
CCCCn1c(O)c(/C=C/C=C/C=Nc2ccccc2)sc1=S | 8.79 µM
Cc1ccc(NC(=O)Nc2ccnc(-c3cccnc3)n2)cc1 | > 20 µM (inactive)
C=CC[C@H]1CC(Cc2ccccc2)=C[C@H](CC=C)N1 | 0.77 µM
CCN1/C(=C/C=C/c2oc3ccc4ccccc4c3[n+]2CC)Oc2ccc3ccccc3c21 | 5.18 µM
O=C(CSc1ncnc2nc[nH]c12)NCCc1ccccc1 | 1.75 µM
Cn1c(-c2ccccc2)cc2c3no[n+]([O-])c3ccc21 | > 20 µM (inactive)
CC1=CC(C)C(COC(N)=O)(COC(N)=O)C(C)C1 (stereo not given) | 4.49 µM
CCOC(=O)/C(=C/C=C1\Sc2cc(OCC)c(OCC)cc2N1CC)C(C)=O | > 20 µM (inactive)
CCN(CC)c1ccc(/C=C/c2cc(-c3ccccc3)c3ccccc3n2)cc1 | 2.56 µM
Oc1c(/C=C/C=C/C=Nc2ccccc2)sc(=S)n1Cc1ccccc1 | > 20 µM (inactive)
CCC(/C=C1\Sc2ccc(OC)cc2N1CC)=C\c1sc2ccc(OC)cc2[n+]1CCCS(=O)(=O)[O-] | 4.19 µM
O=c1ccc2[n+]([O-])c3ccc(O)cc3oc-2c1 | 7.27 µM
CCC(/C=C1\Sc2ccc(OC)cc2N1CCO)=C\c1sc2ccc(OC)cc2[n+]1CCO | > 20 µM (inactive)
COc1ccc(/C=C(/NC(=O)c2cccc([N+](=O)[O-])c2)C(=O)O)cc1OC | > 20 µM (inactive)
O=C1NC(=O)C(=C/C=C/c2coc3ccc(Br)cc3c2=O)C(=O)N1 | > 20 µM (inactive)
CCN1C(c2ccccc2)=C(c2ccccc2)S/C1=C/C=C1\SC(=S)N(C)C1=O | 0.56 µM
CC[n+]1c(/C=C/C=C/N(C(C)=O)c2ccccc2)sc2ccccc21 | 8.42 µM
CN1\C(=C/C=C/C=C/C=[N+](C)C)C(C)(C)c2ccccc21 | 9.2 µM
COC(=O)c1[nH]c2ccc(Br)cc2c1NC(=O)CN1CCN(C2CCCCC2)CC1 | 3.85 µM
CCN1/C(=C/c2ccc3cc(C)ccc3[n+]2C)Sc2ccc3sccc3c21 | > 20 µM (inactive)
CCN1C(=O)/C(=C/C=C2/Sc3ccccc3N2CCO)SC1=S | > 20 µM (inactive)
CCN1/C(=C/C=C/C=C/c2sc3ccccc3[n+]2CC)Sc2ccccc21 | 3.73 µM
Cn1c2ccccc2c(=O)c2c(=O)n(Cc3ccco3)c(COc3ccccc3)nc21 | > 16 µM (inactive)
Cc1cc(NCCOCCO)n2ncc(-c3ccc(Cl)cc3)c2n1 | 8.01 µM
C=CCC1C=C(Cc2ccccc2)CC(CC=C)N1 (stereo not given) | > 20 µM (inactive)
Cc1ccc2nc(/C(C#N)=C\c3ccc([N+](=O)[O-])o3)[nH]c2c1 | 9.06 µM
COc1ccc2nc3c(cc2c1)c(NC(=O)c1cccs1)nn3CC(C)C | > 20 µM (inactive)
